Assay results as given in ChEMBL document CHEMBL2331329, “Synthesis and biological evaluation of 2-(alkoxycarbonyl)-3-anilinobenzo[b]thiophenes and thieno[2,3-b]pyridines as new potent anticancer agents” (J Med Chem, 2013).
Active and inactive are the calls of the source. The rule behind the calls is not given here.

Key:
HeLa [1] = test: Cell cycle arrest in human HeLa cells assessed as accumulation at G2/M phase after 24 hrs by propidium iodide staining-based flow cytometry; format: functional
Outline: (§1)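 Jurkat, HT-29 and HeLa cells in exponential growth (5 × 10^5 cells) treated 24 h at a range of concentrations. Fixed in ice-cold 70% ethanol, lysed with buffer containing RNase A and 0.1% Triton X-100, stained with propidium iodide. DNA content read by flow cytometry and the percentage of cells per cycle phase derived from DNA histograms.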

HT-29 [2] = test: Cell cycle arrest in human HT-29 cells assessed as accumulation at G2/M phase after 24 hrs by propidium iodide staining-based flow cytometry; format: functional; outline: as §1
Jurkat [3] = test: Cell cycle arrest in human Jurkat cells assessed as accumulation at G2/M phase after 24 hrs by propidium iodide staining-based flow cytometry; format: functional; outline: as §1
HeLa [4] = test: Induction of apoptosis in human HeLa cells assessed as ROS production at 10 to 100 nM after 24 to 48 hrs by HE staining-based flow cytometry relative to control; format: functional, cell-based
Outline: (§2)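 HeLa cells treated 24 or 48 h, then stained with H2-DCFDA or hydroethidine. ROS read by flow cytometry against untreated control. Mean ± SEM of three independent experiments.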

HeLa [5] = test: Induction of apoptosis in human HeLa cells assessed as ROS production at 10 to 100 nM after 24 to 48 hrs by H2-DCFDA staining-based flow cytometry relative to control; format: functional, cell-based; outline: as §2
HeLa [6] = test: Induction of apoptosis in human HeLa cells assessed as mitochondrial membrane depolarization after 24 to 48 hrs by JC-1 staining; format: functional, cell-based
Outline: (§3)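 HeLa cells treated 24 or 48 h, then stained with the potentiometric dye JC-1. Proportion of cells with depolarised mitochondria read by flow cytometry. Mean ± SEM of three independent experiments.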

HeLa [7] = test: Induction of apoptosis in human HeLa cells assessed as mitochondrial membrane depolarization at 10 to 100 nM by JC-1 staining; format: functional, cell-based; details: TDE = time-dependent effect; outline: as §3
HeLa [8] = test: Induction of apoptosis in human HeLa cells assessed as early apoptotic cells at 10 to 100 nM by annexin V-FITC and propidium iodide staining-based flow cytometry; format: functional, cell-based; details: TDE = time-dependent effect
Outline: (§4)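 HeLa cells treated 24 or 48 h, then co-labelled with annexin-V–FITC and propidium iodide. Flow cytometry with 488 nm excitation and emission at 525 nm (FITC) and 585 nm (PI); early apoptotic cells counted as annexin-V+/PI−. Mean ± SEM of three independent experiments.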

HeLa [9] = test: Induction of apoptosis in human HeLa cells assessed as early apoptotic cells after 24 to 48 hrs by annexin V-FITC/Propidium iodide staining-based flow cytometry; format: functional, cell-based; outline: as §4
HeLa [10] = test: Cell cycle arrest in human HeLa cells assessed as accumulation at G2/M phase at 20 nM after 24 hrs by propidium iodide staining-based flow cytometry; format: functional; outline: as §1
HT-29 [11] = test: Cell cycle arrest in human HT-29 cells assessed as accumulation at G2/M phase at 20 nM after 24 hrs by propidium iodide staining-based flow cytometry; format: functional; outline: as §1
Jurkat [12] = test: Cell cycle arrest in human Jurkat cells assessed as accumulation at G2/M phase at 20 nM after 24 hrs by propidium iodide staining-based flow cytometry; format: functional; outline: as §1
Bos taurus [13] = species: Bos taurus; test: Displacement of [3H]colchicine from bovine brain tubulin at 1 uM after 20 mins by turbidimetric analysis
Bos taurus [14] = species: Bos taurus; test: Displacement of [3H]colchicine from bovine brain tubulin at 5 uM after 20 mins by turbidimetric analysis
[15] = Inhibition of bovine brain tubulin polymerization after 20 mins by turbidimetric analysis; design: species or system Bos taurus
Outline: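 Bovine brain tubulin (10 μM) preincubated with varying compound concentrations in glutamate buffer at 30 °C, chilled to 0 °C, 0.4 mM GTP added, then warmed to 30 °C in a recording spectrophotometer.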

A549 [16] = test: Resistance index, ratio of IC50 for human A549-T12 cells to IC50 for human A549 cells; format: functional
Outline: (§5)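 Mean ± SE of at least three independent experiments. Resistance ratio = IC50 in resistant line/IC50 in nonresistant line.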

[17] = Cytotoxicity against human A549-T12 cells after 72 hrs by MTT assay; format: functional, cell-based; details: A549, 72 h; outline: as §5
CCRF-CEM [18] = test: Resistance index, ratio of IC50 for human CEM/VBL100 cells to IC50 for human CEM cells; format: functional
Outline: (§6)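 MTT viability test: 8 × 10^3 cells per well settled 18 h at 37 °C, 5% CO2, then given fresh medium with compound (from 10 mM DMSO stocks, final DMSO ≤0.25%) for 72 h. […] CEMVbl-100 is a vinblastine-selected P-gp line; LoVoDoxo is grown in Ham's F12 with 0.1 μg/mL doxorubicin. Resistance index = resistant IC50/parental IC50.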

[19] = Cytotoxicity against human CEM/VBL100 cells after 72 hrs by MTT assay; format: functional, cell-based; details: CEM/VBL100, 72 h; outline: as §6
CCRF-CEM [20] = test: Cytotoxicity against human CEM cells after 72 hrs by MTT assay; format: functional, cell-based; outline: as §6
LoVo [21] = test: Resistance index, ratio of IC50 for human LoVo/DX cells to IC50 for human LoVo cells; format: functional; outline: as §6
[22] = Cytotoxicity against human LoVo/DX cells after 72 hrs by MTT assay; format: functional, cell-based; outline: as §6
LoVo [23] = test: Cytotoxicity against human LoVo cells after 72 hrs by MTT assay; format: functional, cell-based; outline: as §6
PBL = test: Cytotoxicity against human PHA-stimulated PBL cells after 72 hrs by MTT assay; format: cell-based
Outline: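 Peripheral blood lymphocytes from healthy donors isolated on a Lymphoprep gradient and rested overnight in RPMI-1640 with 10% FBS. Nonadherent cells at 5 × 10^5 cells/mL, with 2.5 μg/mL PHA for proliferating cultures or without it for resting ones. Compound exposure 72 h, viability by MTT. Mean ± SEM of three experiments.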

HT-29 [24] = test: Cytotoxicity against human HT-29 cells after 72 hrs by MTT assay; format: functional, cell-based; details: HT-29, 72 h
[25] = Cytotoxicity against human SEM cells after 72 hrs by MTT assay; format: functional, cell-based
Outline: (§7)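 Cells plated at 8 × 10^3 per well, 18 h at 37 °C, 5% CO2, then fresh medium with graded compound concentrations (DMSO ≤0.25%) for 72 h. Jurkat, SEM, HL-60 grown in RPMI-1640; A549, HeLa, HT-29, MCF-7 in DMEM; 10% FBS with penicillin/streptomycin. MTT viability read-out; IC50 vs 0.25% DMSO controls; mean ± SE of at least three independent experiments.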

MCF7 = test: Cytotoxicity against human MCF7 cells after 72 hrs by MTT assay; format: functional, cell-based; details: MCF7, 72 h
Jurkat [26] = test: Cytotoxicity against human Jurkat cells after 72 hrs by MTT assay; format: functional, cell-based; outline: as §7
HL-60 = test: Cytotoxicity against human HL60 cells after 72 hrs by MTT assay; format: functional, cell-based; details: HL-60, 72 h
HeLa [27] = test: Cytotoxicity against human HeLa cells after 72 hrs by MTT assay; format: functional, cell-based
A549 [28] = test: Cytotoxicity against human A549 cells after 72 hrs by MTT assay; format: functional, cell-based; details: A549, 72 h
HeLa [29] = test: Cell cycle arrest in human HeLa cells assessed as accumulation at G2/M phase at >20 nM after 24 hrs by propidium iodide staining-based flow cytometry; format: functional; outline: as §1
HT-29 [30] = test: Cell cycle arrest in human HT-29 cells assessed as accumulation at G2/M phase at >20 nM after 24 hrs by propidium iodide staining-based flow cytometry; format: functional; outline: as §1
Jurkat [31] = test: Cell cycle arrest in human Jurkat cells assessed as accumulation at G2/M phase at >20 nM after 24 hrs by propidium iodide staining-based flow cytometry; format: functional; outline: as §1

**Q.** Which Activity (HeLa [1]) does the source give for `COC(=O)c1sc2nc(C)ccc2c1Nc1cc(OC)c(OC)c(OC)c1` here?
**A.** Its Activity is “Dose-dependent effect”.

**Q.** And the Activity (HT-29 [2])?
**A.** The Activity was “Dose-dependent effect”.

**Q.** What about the Activity (Jurkat [3]) of the same compound?
**A.** Its Activity is “Dose-dependent effect”.

**Q.** And the Activity (HeLa [4])?
**A.** Its Activity is “Active”.

**Q.** What about the Activity (HeLa [5]) of the same compound?
**A.** Its Activity is “Active”.

**Q.** And the Activity (HeLa [6])?
**A.** The Activity was “Dose-dependent effect”.

**Q.** And the Activity (HeLa [7])?
**A.** The Activity was “tde”.

**Q.** And the Activity (HeLa [8])?
**A.** The Activity was “tde”.

**Q.** What about the Activity (HeLa [9]) of the same compound?
**A.** Its Activity is “Dose-dependent effect”.

**Q.** And the Activity (HeLa [10])?
**A.** Its Activity is “Active”.

**Q.** What about the Activity (HT-29 [11]) of the same compound?
**A.** The Activity was “Active”.

**Q.** What about the Activity (Jurkat [12]) of the same compound?
**A.** The Activity was “Active”.

**Q.** What about the inhibition (Bos taurus [13]) of the same compound?
**A.** The inhibition was 78%.

**Q.** What about the inhibition (Bos taurus [14]) of the same compound?
**A.** The inhibition was 95%.

**Q.** And the IC50 [15]?
**A.** The IC50 was 700 nM.

**Q.** What about the “Ratio IC50” value (A549 [16]) of the same compound?
**A.** The value was 1.2.

**Q.** And the IC50 [17]?
**A.** The IC50 was 19.5 nM.

**Q.** What about the “Ratio IC50” value (CCRF-CEM [18]) of the same compound?
**A.** The value was 1.5.

**Q.** What about the IC50 [19] of the same compound?
**A.** Its IC50 is 4.2 nM.

**Q.** And the IC50 (CCRF-CEM [20])?
**A.** Its IC50 is 2.8 nM.

**Q.** What about the “Ratio IC50” value (LoVo [21]) of the same compound?
**A.** The value was 0.3.

**Q.** What about the IC50 [22] of the same compound?
**A.** Its IC50 is 0.5 nM.

**Q.** What about the IC50 (LoVo [23]) of the same compound?
**A.** Its IC50 is 1.9 nM.

**Q.** What about the IC50 (PBL) of the same compound?
**A.** The IC50 was 3400 nM.

**Q.** And the IC50 (HT-29 [24])?
**A.** The IC50 was 0.35 nM.

**Q.** And the IC50 [25]?
**A.** The IC50 was 0.5 nM.

**Q.** And the IC50 (MCF7)?
**A.** Its IC50 is 0.53 nM.

**Q.** And the IC50 (Jurkat [26])?
**A.** Its IC50 is 0.6 nM.

**Q.** What about the IC50 (HL-60) of the same compound?
**A.** Its IC50 is 0.4 nM.

**Q.** And the IC50 (HeLa [27])?
**A.** The IC50 was 0.18 nM.

**Q.** What about the IC50 (A549 [28]) of the same compound?
**A.** The IC50 was 16.2 nM.

**Q.** And the Activity (HeLa [29])?
**A.** Its Activity is over 80%.

**Q.** And the Activity (HT-29 [30])?
**A.** The Activity was over 80%.

**Q.** What about the Activity (Jurkat [31]) of the same compound?
**A.** Its Activity is over 80%.
